Results as given in ChEMBL document CHEMBL1122222, “Synthesis and biological activities of the Z isomers of carbapenem antibiotics” (J Med Chem, 1983).
Converted amounts (≈) assume the structure as drawn.

Assays:
Mus musculus [1] = species on record: Mus musculus; assay: Half life in mouse kidney homogenates; assay type: ADME
How it was run: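 Carbapenem at 50 µg/mL incubated in 10% mouse kidney homogenate at 30 °C; residual antibiotic measured at intervals by its β-lactamase-inhibiting activity.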

[2] = system: Acinetobacter calcoaceticus; assay: Inhibition of growth of Acinetobacter calcoaceticus. IFO 13006; assay type: functional, acinetobacter calcoacet; details: Acinetobacter calcoaceticus, IFO 13006; read-out: MIC
How it was run: (§1)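 Agar dilution MIC on Trypticase soy agar; inoculum one loopful of bacterial suspension at 10⁸ cfu/mL.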

Beta-lactamase [3] = target: Beta-lactamase (Serratia marcescens, UniProt P18539); assay: Beta-lactamase inhibitory activity against cephalosporinase of Serratia marcescens. TN81; details: read-out: I50 (converted)
Beta-lactamase [4] = target: Beta-lactamase (Proteus vulgaris, UniProt P52664); assay: Beta-lactamase inhibitory activity against cephalosporinase of Proteus vulgaris GN4413; details: read-out: I50 (converted)
Citrobacter freundii = assay: Inhibition of growth of Citrobacter freundii IFO 12681; assay type: functional; details: Citrobacter freundii, IFO 12681; read-out: MIC; how it was run: as §1
Escherichia coli [5] = assay: Inhibition of growth of Escherichia coli T-7; assay type: functional; details: Escherichia coli; read-out: MIC; how it was run: as §1
Escherichia coli [6] = assay: MIC against Escherichia coli O-111; assay type: functional; how it was run: as §1
Enterobacter cloacae = assay: Inhibition of growth of Enterobacter cloacae IFO 12937; assay type: functional; details: Enterobacter cloacae, IFO 12937; read-out: MIC; how it was run: as §1
Klebsiella pneumoniae [7] = assay: Inhibition of growth of Klebsiella pneumoniae DT; assay type: functional; how it was run: as §1
Mus musculus [8] = assay: In vivo synergistic protective effect with cefotiam in mice infected with Proteus vulgaris GN4815 at 0.1 mg/kg dose given sc; assay type: functional; details: route subcutaneous
Mus musculus [9] = assay: In vivo synergistic protective effect with cefotiam in mice infected with Proteus vulgaris GN4815 at 10 mg/kg dose given sc; assay type: functional; details: route subcutaneous
Mus musculus [10] = assay: In vivo synergistic protective effect with cefotiam in mice infected with Proteus vulgaris GN4815 at 1 mg/kg dose given sc; assay type: functional; details: route subcutaneous
Mus musculus [11] = assay: Effective does against ip infected Escherichia coli O-111 […] when administered sc; assay type: functional; details: Mus musculus; read-out: ED50
How it was run: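 Slc:ICR mice; ED50 calculated by the Reed–Muench method from survival recorded 5 days after infection.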

Morganella morganii = assay: Inhibition of growth of Proteus morganii IFO 3168; assay type: functional; how it was run: as §1
Pseudomonas aeruginosa = assay: Inhibition of growth of Pseudomonas aeruginosa IFO 3455; assay type: functional; details: Pseudomonas aeruginosa, IFO 3455; read-out: MIC; how it was run: as §1
Proteus mirabilis = assay: Inhibition of growth of Proteus mirabilis IFO 3849; assay type: functional; how it was run: as §1
Proteus vulgaris = assay: Inhibition of growth of Proteus vulgaris IFO 3988; assay type: functional; how it was run: as §1
Serratia marcescens = assay: Inhibition of growth of Serratia marcescens IFO 12648; assay type: functional; how it was run: as §1
Staphylococcus aureus = assay: Inhibition of growth of Staphylococcus aureus 308 A-1; assay type: functional; details: Staphylococcus aureus; read-out: MIC; how it was run: as §1
Beta-lactamase [12] = target: Beta-lactamase (Staphylococcus aureus, UniProt P00807); assay: Beta-lactamase inhibitory activity against penicillinase of Staphylococcus aureus 1840; details: read-out: I50 (converted)
[13] = In vitro potentiation activity was tested after adding a concentration of […] into the agar plate of ampicillin or cefotiam; show synergistic effect; assay type: functional
[14] = target: Beta-lactamase (Serratia marcescens) (UniProt P18539)
[15] = target: Beta-lactamase (Staphylococcus aureus) (UniProt P00807)
Klebsiella pneumoniae [16] = assay: Beta-lactamase inhibitory activity against penicillinase of Klebsiella pneumoniae. TN1698
[17] = In vitro potentiation activity was tested after adding a concentration of […] into the agar plate of ampicillin; show synergistic effect; assay type: functional
[18] = target: T1, Beta-lactamase (Proteus mirabilis) (UniProt P30897); details: Proteus vulgaris
T1 sequence (whole entry): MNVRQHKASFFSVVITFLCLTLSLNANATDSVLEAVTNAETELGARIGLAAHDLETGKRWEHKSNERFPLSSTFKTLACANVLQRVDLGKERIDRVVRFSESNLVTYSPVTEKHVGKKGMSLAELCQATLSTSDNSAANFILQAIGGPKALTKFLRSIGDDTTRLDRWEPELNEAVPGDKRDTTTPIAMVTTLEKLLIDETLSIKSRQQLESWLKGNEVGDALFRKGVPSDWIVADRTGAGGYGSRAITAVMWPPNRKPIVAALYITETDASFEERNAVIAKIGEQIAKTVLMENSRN

[19] = target: Beta-lactamase (Staphylococcus aureus) (UniProt P00807); remark: listed apart in the source
[20] = target: Beta-lactamase (Serratia marcescens) (UniProt P18539); remark: listed apart in the source
Mus musculus [21] = assay: In vivo protective effect in mice infected with Proteus vulgaris GN4815 at (dose mg/kg) administered sc; assay type: functional
Mus musculus [22] = assay: In vivo synergistic protective effect with cefotiam in mice infected with Proteus vulgaris GN4815 at 100 mg/kg dose given sc; assay type: functional; details: route subcutaneous
[23] = target: Beta-lactamase (Serratia marcescens) (UniProt P18539); remark: listed apart in the source
[24] = target: Beta-lactamase (Staphylococcus aureus) (UniProt P00807); remark: listed apart in the source
[25] = target: T1, Beta-lactamase (Proteus mirabilis); details: Proteus vulgaris; remark: listed apart in the source
[26] = In vitro potentiation activity was tested after adding a concentration of […] into the agar plate of cefotiam; show synergistic effect; assay type: functional
[27] = Escherichia coli, read-out: MIC
[28] = Klebsiella pneumoniae, read-out: MIC
[29] = Morganella morganii, IFO 3168, read-out: MIC
[30] = Proteus mirabilis, IFO 3849, read-out: MIC
[31] = Proteus vulgaris, IFO 3988, read-out: MIC
[32] = Serratia marcescens, IFO 12648, read-out: MIC

Beta-lactamase (Proteus vulgaris, UniProt P52664), sequence (P52664 whole entry, looked up): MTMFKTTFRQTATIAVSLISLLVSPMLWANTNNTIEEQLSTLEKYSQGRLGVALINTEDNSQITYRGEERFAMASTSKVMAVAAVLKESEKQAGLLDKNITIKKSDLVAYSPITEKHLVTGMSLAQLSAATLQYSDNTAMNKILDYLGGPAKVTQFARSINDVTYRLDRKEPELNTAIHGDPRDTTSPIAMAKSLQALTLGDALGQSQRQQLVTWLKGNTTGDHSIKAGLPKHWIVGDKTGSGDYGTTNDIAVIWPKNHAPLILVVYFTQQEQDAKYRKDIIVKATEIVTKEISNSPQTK
Beta-lactamase (Staphylococcus aureus), sequence (P00807 whole entry): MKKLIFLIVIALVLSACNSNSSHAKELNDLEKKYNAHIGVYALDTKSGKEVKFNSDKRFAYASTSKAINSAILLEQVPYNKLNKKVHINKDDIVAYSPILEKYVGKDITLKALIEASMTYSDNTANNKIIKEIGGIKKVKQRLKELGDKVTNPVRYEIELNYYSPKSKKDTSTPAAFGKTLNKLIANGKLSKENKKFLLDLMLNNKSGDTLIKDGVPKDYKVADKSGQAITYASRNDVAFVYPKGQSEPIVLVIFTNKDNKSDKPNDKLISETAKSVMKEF
Beta-lactamase (Staphylococcus aureus, UniProt P00807), sequence (P00807 whole entry): as above
Beta-lactamase (Serratia marcescens, UniProt P18539), sequence (P18539 whole entry): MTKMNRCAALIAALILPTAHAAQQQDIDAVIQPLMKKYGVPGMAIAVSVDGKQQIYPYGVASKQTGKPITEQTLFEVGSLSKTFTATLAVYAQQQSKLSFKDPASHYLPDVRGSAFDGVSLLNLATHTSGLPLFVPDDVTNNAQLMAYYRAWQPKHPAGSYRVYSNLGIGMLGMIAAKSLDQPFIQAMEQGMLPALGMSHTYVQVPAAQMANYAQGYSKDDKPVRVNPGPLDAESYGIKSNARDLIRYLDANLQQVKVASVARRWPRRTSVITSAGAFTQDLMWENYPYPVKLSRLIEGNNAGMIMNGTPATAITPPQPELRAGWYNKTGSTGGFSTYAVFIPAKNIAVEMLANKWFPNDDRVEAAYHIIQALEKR
Beta-lactamase (Serratia marcescens), sequence (P18539 whole entry): as above

Row | Compound | T1/2 (Mus musculus [1]) [min] | MIC [2] [µg/mL] | IC50 (Beta-lactamase [3]) [nM] | IC50 (Beta-lactamase [4]) [nM] | MIC (Citrobacter freundii) [µg/mL] | MIC (Escherichia coli [5]) [µg/mL] | MIC (Escherichia coli [6]; [27]) [µg/mL] | MIC (Enterobacter cloacae) [µg/mL] | MIC (Klebsiella pneumoniae [7]; [28]) [µg/mL] | ED50 at 1 mg/kg (Mus musculus [10]) [mg/kg] | ED50 (Mus musculus [11]) [mg/kg] | MIC (Morganella morganii; [29]) [µg/mL] | MIC (Pseudomonas aeruginosa) [µg/mL] | MIC (Proteus mirabilis; [30]) [µg/mL] | MIC (Proteus vulgaris; [31]) [µg/mL] | MIC (Serratia marcescens; [32]) [µg/mL] | MIC (Staphylococcus aureus) [µg/mL] | IC50 (Beta-lactamase [12]) [nM] | further results
1 | CC(=O)N/C=C\[S+]([O-])C1=C(C(=O)[O-])N2C(=O)[C@@H](C(C)(C)OS(=O)(=O)[O-])[C@H]2C1.[Na+].[Na+] (stereo in doubt; 8) | 75 | > 100 | 38.6 | 1.18 | 25 | 12.5 | 6.25 | 50 | 50 | 6.25 | > 50 | 100 | > 100 | > 100 | > 100 | 50 | 6.25 | 515 | ED50 at 0.1 mg/kg (Mus musculus [8]): 18.1 mg/kg; ED50 at 10 mg/kg (Mus musculus [9]): 2.41 mg/kg
2 | CC(=O)N/C=C\SC1=C(C(=O)[O-])N2C(=O)[C@@H](C(C)(C)OS(=O)(=O)[O-])[C@H]2C1.[Na+].[Na+] |  | > 100 | 113 | 8.44 | 50 | 100 | 12.5 | 100 | 50 |  | > 50 | 100 | > 100 | 100 | 100 | 100 | 6.25 | 2220 | Activity [13]: synergistic effect; MIC [14]: 25 µg/mL; MIC [15]: 50 µg/mL; MIC (Klebsiella pneumoniae [16]): 50 µg/mL
3 | CC(=O)N/C=C/[S+]([O-])C1=C(C(=O)O)N2C(=O)[C@@H](C(C)(C)O)[C@H]2C1 (stereo in doubt; 20) |  |  |  |  |  |  |  |  |  |  |  |  |  |  |  |  |  |  | Activity [17]: synergistic effect
4 | CC(=O)N/C=C\[S+]([O-])C1=C(C(=O)O)N2C(=O)[C@@H](C(C)OS(=O)(=O)O)[C@H]2C1 (stereo partly specified) |  |  | 0.752 | 0.354 |  |  |  |  |  |  |  |  |  |  |  |  |  | 7.52 | MIC [18]: 50 µg/mL (≈ 122 µM); MIC [19]: 50 µg/mL (≈ 122 µM); MIC [20]: 25 µg/mL (≈ 61.2 µM)
5 | CN(C)CCn1nnnc1SCC1=C(C(=O)O)N2C(=O)[C@@H](NC(=O)Cc3csc(N)n3)[C@H]2SC1 [CEFOTIAM] |  |  |  |  |  |  |  |  |  |  |  |  |  |  |  |  |  |  | ED50 (Mus musculus [21]): 35.5 mg/kg
6 | CC(=O)N/C=C\[S+]([O-])C1=C(C(=O)[O-])N2C(=O)[C@@H](C(C)(C)O)[C@H]2C1.[Na+] (stereo in doubt; 11) | 45 |  | 0.933 | 3.02 |  |  |  |  |  | 5.58 |  |  |  |  |  |  |  | 151 | MIC (Escherichia coli [6]): <0.1 µg/mL; MIC (Klebsiella pneumoniae [7]): 3.13 µg/mL; ED50 at 0.1 mg/kg (Mus musculus [8]): 21.6 mg/kg; MIC (Morganella morganii): 12.5 µg/mL; MIC (Proteus mirabilis): 12.5 µg/mL; MIC (Proteus vulgaris): 25 µg/mL; MIC (Serratia marcescens): 3.13 µg/mL
7 | CC(=O)N/C=C/[S+]([O-])C1=C(C(=O)[O-])N2C(=O)[C@@H](C(C)(C)OS(=O)(=O)[O-])[C@H]2C1.[Na+].[Na+] (stereo partly specified) | 22 | 25 | 118 | 0.793 | 12.5 | 12.5 | 6.25 | 25 | 12.5 | 12.5 | > 100 | 50 | > 100 | 50 | 50 | 12.5 | 12.5 | 450 | ED50 at 100 mg/kg (Mus musculus [22]): 3.86 mg/kg; ED50 at 10 mg/kg (Mus musculus [9]): 8.87 mg/kg; Activity [13]: synergistic effect; MIC [23]: 6.25 µg/mL; MIC [24]: 12.5 µg/mL; MIC [25]: 1.56 µg/mL; MIC (Klebsiella pneumoniae [16]): 6.25 µg/mL
8 | CC(=O)N/C=C\[S+]([O-])C1=C(C(=O)O)N2C(=O)[C@@H](C(C)(C)O)[C@H]2C1 (stereo in doubt; 22) |  |  |  |  |  |  |  |  |  |  |  |  |  |  |  |  |  |  | Activity [26]: synergistic effect
